Legend:
[1] = tested on: Plasmodium falciparum; test: Antiplasmodial activity against chloroquine-sensitive Plasmodium falciparum 3D7 by [3H]-hypoxanthine incorporation assay; type: functional, organism-based
How it was run: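 Blood-stage P. falciparum 3D7 and FCR-3 were tested by a modified [3H]-hypoxanthine incorporation assay. Chloroquine was the reference in all runs.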

[2] = Genotoxicity in Salmonella typhimurium TA1535 harboring pSK1002 assessed as umu gene induction at 0.063 mg/ml in presence of Sprague-Dawley rat liver S9 fraction after by SOS/umu assay relative to control; type: toxicity, organism-based; details: salmonella enterica subsp. enterica serovar typhimurium, read-out: FC
[3] = Genotoxicity in Salmonella typhimurium TA1535 harboring pSK1002 assessed as survival at 0.031 mg/ml in absence of Sprague-Dawley rat liver S9 fraction after by SOS/umu assay relative to control; type: toxicity, organism-based; details: salmonella enterica subsp. enterica serovar typhimurium, read-out: Survival
[4] = Genotoxicity in Salmonella typhimurium TA1535 harboring pSK1002 assessed as survival at 0.063 mg/ml in presence of Sprague-Dawley rat liver S9 fraction after by SOS/umu assay relative to control; type: toxicity, organism-based; details: salmonella enterica subsp. enterica serovar typhimurium, read-out: Survival
[5] = Genotoxicity in Salmonella typhimurium TA1535 harboring pSK1002 assessed as umu gene induction at 0.016 mg/ml in presence of Sprague-Dawley rat liver S9 fraction after by SOS/umu assay relative to control; type: toxicity, organism-based; details: salmonella enterica subsp. enterica serovar typhimurium, read-out: FC
[6] = Selectivity index, ratio of CC50 for human HepG2A16 cells by MTT assay to IC50 for multidrug-resistant Plasmodium falciparum FCR-3; type: toxicity; details: for selectivity ratio: HepG2A16 cells, read-out: Ratio CC50/IC50
How it was run: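 HepG2-A16 human hepatoma cells were tested by MTT viability assay to give CC50. Blood-stage activity was measured against the multidrug-resistant P. falciparum FCR-3 strain by [3H]-hypoxanthine incorporation to give IC50. SI = CC50 HepG2 / FCR-3 IC50.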

[7] = Genotoxicity in Salmonella typhimurium TA1535 harboring pSK1002 assessed as umu gene induction at 0.004 mg/ml in presence of Sprague-Dawley rat liver S9 fraction after by SOS/umu assay relative to control; type: toxicity, organism-based; details: salmonella enterica subsp. enterica serovar typhimurium, read-out: FC
[8] = Genotoxicity in Salmonella typhimurium TA1535 harboring pSK1002 assessed as survival at 0.004 mg/ml in presence of Sprague-Dawley rat liver S9 fraction after by SOS/umu assay relative to control; type: toxicity, organism-based; details: salmonella enterica subsp. enterica serovar typhimurium, read-out: Survival
[9] = Genotoxicity in Salmonella typhimurium TA1535 harboring pSK1002 assessed as survival at 0.004 mg/ml in absence of Sprague-Dawley rat liver S9 fraction after by SOS/umu assay relative to control; type: toxicity, organism-based; details: salmonella enterica subsp. enterica serovar typhimurium, read-out: Survival
[10] = Genotoxicity in Salmonella typhimurium TA1535 harboring pSK1002 assessed as umu gene induction at 0.016 mg/ml in absence of Sprague-Dawley rat liver S9 fraction after by SOS/umu assay relative to control; type: toxicity, organism-based; details: salmonella enterica subsp. enterica serovar typhimurium, read-out: FC
[11] = Genotoxicity in Salmonella typhimurium TA1535 harboring pSK1002 assessed as umu gene induction at 0.031 mg/ml in presence of Sprague-Dawley rat liver S9 fraction after by SOS/umu assay relative to control; type: toxicity, organism-based; details: salmonella enterica subsp. enterica serovar typhimurium, read-out: FC
[12] = Genotoxicity in Salmonella typhimurium TA1535 harboring pSK1002 assessed as survival at 0.008 mg/ml in absence of Sprague-Dawley rat liver S9 fraction after by SOS/umu assay relative to control; type: toxicity, organism-based; details: salmonella enterica subsp. enterica serovar typhimurium, read-out: Survival
[13] = Genotoxicity in Salmonella typhimurium TA1535 harboring pSK1002 assessed as survival at 0.016 mg/ml in absence of Sprague-Dawley rat liver S9 fraction after by SOS/umu assay relative to control; type: toxicity, organism-based; details: salmonella enterica subsp. enterica serovar typhimurium, read-out: Survival
[14] = Genotoxicity in Salmonella typhimurium TA1535 harboring pSK1002 assessed as survival at 0.008 mg/ml in presence of Sprague-Dawley rat liver S9 fraction after by SOS/umu assay relative to control; type: toxicity, organism-based; details: salmonella enterica subsp. enterica serovar typhimurium, read-out: Survival
[15] = Genotoxicity in Salmonella typhimurium TA1535 harboring pSK1002 assessed as umu gene induction at 0.031 mg/ml in absence of Sprague-Dawley rat liver S9 fraction after by SOS/umu assay relative to control; type: toxicity, organism-based; details: salmonella enterica subsp. enterica serovar typhimurium, read-out: FC
[16] = Genotoxicity in Salmonella typhimurium TA1535 harboring pSK1002 assessed as umu gene induction at 0.001 mg/ml in presence of Sprague-Dawley rat liver S9 fraction after by SOS/umu assay relative to control; type: toxicity, organism-based; details: salmonella enterica subsp. enterica serovar typhimurium, read-out: FC
[17] = Cytotoxicity against human HepG2A16 cells by MTT assay; type: cell-based
How it was run: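 MTT viability assay on HepG2-A16 cells, giving CC50 values.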

[18] = Genotoxicity in Salmonella typhimurium TA1535 harboring pSK1002 assessed as umu gene induction at 0.001 mg/ml in absence of Sprague-Dawley rat liver S9 fraction after by SOS/umu assay relative to control; type: toxicity, organism-based; details: salmonella enterica subsp. enterica serovar typhimurium, read-out: FC
[19] = Genotoxicity in Salmonella typhimurium TA1535 harboring pSK1002 assessed as umu gene induction at 0.004 mg/ml in absence of Sprague-Dawley rat liver S9 fraction after by SOS/umu assay relative to control; type: toxicity, organism-based; details: salmonella enterica subsp. enterica serovar typhimurium, read-out: FC
[20] = Genotoxicity in Salmonella typhimurium TA1535 harboring pSK1002 assessed as survival at 0.125 mg/ml in absence of Sprague-Dawley rat liver S9 fraction after by SOS/umu assay relative to control; type: toxicity, organism-based; details: salmonella enterica subsp. enterica serovar typhimurium, read-out: Survival
[21] = Genotoxicity in Salmonella typhimurium TA1535 harboring pSK1002 assessed as umu gene induction at 0.008 mg/ml in absence of Sprague-Dawley rat liver S9 fraction after by SOS/umu assay relative to control; type: toxicity, organism-based; details: salmonella enterica subsp. enterica serovar typhimurium, read-out: FC
[22] = Genotoxicity in Salmonella typhimurium TA1535 harboring pSK1002 assessed as survival at 0.063 mg/ml in absence of Sprague-Dawley rat liver S9 fraction after by SOS/umu assay relative to control; type: toxicity, organism-based; details: salmonella enterica subsp. enterica serovar typhimurium, read-out: Survival
[23] = Genotoxicity in Salmonella typhimurium TA1535 harboring pSK1002 assessed as umu gene induction at 0.125 mg/ml in presence of Sprague-Dawley rat liver S9 fraction after by SOS/umu assay relative to control; type: toxicity, organism-based; details: salmonella enterica subsp. enterica serovar typhimurium, read-out: FC
[24] = Genotoxicity in Salmonella typhimurium TA1535 harboring pSK1002 assessed as survival at 0.001 mg/ml in presence of Sprague-Dawley rat liver S9 fraction after by SOS/umu assay relative to control; type: toxicity, organism-based; details: salmonella enterica subsp. enterica serovar typhimurium, read-out: Survival
[25] = Genotoxicity in Salmonella typhimurium TA1535 harboring pSK1002 assessed as survival at 0.031 mg/ml in presence of Sprague-Dawley rat liver S9 fraction after by SOS/umu assay relative to control; type: toxicity, organism-based; details: salmonella enterica subsp. enterica serovar typhimurium, read-out: Survival
[26] = Genotoxicity in Salmonella typhimurium TA1535 harboring pSK1002 assessed as umu gene induction at 0.063 mg/ml in absence of Sprague-Dawley rat liver S9 fraction after by SOS/umu assay relative to control; type: toxicity, organism-based; details: salmonella enterica subsp. enterica serovar typhimurium, read-out: FC
[27] = Genotoxicity in Salmonella typhimurium TA1535 harboring pSK1002 assessed as umu gene induction at 0.125 mg/ml in absence of Sprague-Dawley rat liver S9 fraction after by SOS/umu assay relative to control; type: toxicity, organism-based; details: salmonella enterica subsp. enterica serovar typhimurium, read-out: FC
[28] = Genotoxicity in Salmonella typhimurium TA1535 harboring pSK1002 assessed as survival at 0.125 mg/ml in presence of Sprague-Dawley rat liver S9 fraction after by SOS/umu assay relative to control; type: toxicity, organism-based; details: salmonella enterica subsp. enterica serovar typhimurium, read-out: Survival
[29] = Genotoxicity in Salmonella typhimurium TA1535 harboring pSK1002 assessed as survival at 0.016 mg/ml in presence of Sprague-Dawley rat liver S9 fraction after by SOS/umu assay relative to control; type: toxicity, organism-based; details: salmonella enterica subsp. enterica serovar typhimurium, read-out: Survival

Compound	fold induction at 0.063 mg/ml [2]	viability at 0.031 mg/ml [3]	viability at 0.063 mg/ml [4]	fold induction at 0.016 mg/ml [5]	fold induction at 0.004 mg/ml [7]	viability at 0.004 mg/ml [8]	viability at 0.004 mg/ml [9]	fold induction at 0.016 mg/ml [10]	fold induction at 0.031 mg/ml [11]	viability at 0.008 mg/ml [12]	viability at 0.016 mg/ml [13]	viability at 0.008 mg/ml [14]	fold induction at 0.031 mg/ml [15]	fold induction at 0.001 mg/ml [16]	fold induction at 0.001 mg/ml [18]	fold induction at 0.004 mg/ml [19]	fold induction at 0.008 mg/ml [21]	viability at 0.063 mg/ml [22]	viability at 0.001 mg/ml [24]	viability at 0.031 mg/ml [25]	also measured
COc1ccccc1N1CCN(CCC(O)c2ccc(F)cc2)CC1 (stereo in doubt; 66)	0.9	116%	100%	1.1	1	93.1%	108%	1	0.9	114%	108%	88.2%	1	1.3	1.1	1.1	1	108%	91.6%	99.2%	IC50 [1]: 7.31 µM; Ratio CC50/IC50 [6]: 103; CC50 [17]: 19.5 µM; viability at 0.125 mg/ml [20]: 107%; fold induction at 0.125 mg/ml [23]: 1; fold induction at 0.063 mg/ml [26]: 0.9; fold induction at 0.125 mg/ml [27]: 0.9; viability at 0.125 mg/ml [28]: 89.8%; viability at 0.016 mg/ml [29]: 82.8%
N#Cc1ccc(N2CCC(NCCC(O)c3ccc(F)c4ccccc34)CC2)c(Br)c1 (centres undefined)	0.6	19.4%	46.3%	1.9	0.9	97.5%	107%	2.1	1.2	18.9%	18.6%	87.4%	1.5	0.9	1.3	1.4	2.2	42.6%	87.2%	35.3%	IC50 ([1]; Plasmodium falciparum, 3D7): 0.22 µM; selectivity ratio [6]: 141; CC50 ([17]; HepG2A16 cells): 9.87 µM; fold induction at 0.063 mg/ml [26]: 0.6; viability at 0.016 mg/ml [29]: 80.2%
OC(CCN1CCN(C(c2ccccc2)c2ccccc2)CC1)c1ccc(F)c2ccccc12 (centres undefined)	1.5	107%	91.9%	0.7	0.8	111%	69%	1.4	1.2	80.6%	86.3%	143%	1	0.9	0.6	1.3	1.4	141%	108%	95.2%	IC50 ([1]; Plasmodium falciparum, 3D7): 0.62 µM; selectivity ratio [6]: 60; CC50 ([17]; HepG2A16 cells): 19.9 µM; fold induction at 0.063 mg/ml [26]: 0.8; viability at 0.016 mg/ml [29]: 99.6%
